Legend:
WI-38 = test: Cytotoxicity against human WI38 cells after 24 hrs by resazurin assay; conditions: WI-38, 24 h
Plasmodium falciparum = test: Antimalarial activity against chloroquine-resistant Plasmodium falciparum Dd2 assessed as parasite growth inhibition after 72 hrs by SYBR Green 1 assay; assay type: functional; conditions: Dd2, 72 h
Procedure, shortened: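 Viability was read by SYBR Green I DNA quantitation and normalized to DMSO-treated untreated controls. IC50 came from nonlinear regression, averaging at least three independent experiments run in triplicate, with standard deviations.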

[1] = Selectivity index, ratio of IC50 for human WI38 cells to IC50 for chloroquine-resistant Plasmodium falciparum Dd2; assay type: toxicity; conditions: read-out: Ratio IC50

Structure (SMILES)	IC50 (WI-38)	IC50 (Plasmodium falciparum)	selectivity ratio [1]
C/C=C(\C)C(=O)OC[C@]1(O)[C@H]2C[C@H]2[C@]2(C)[C@@H]3CC4=C5[C@H](/C(=C(/C)C(=O)OC)C(=O)[C@H](O)[C@@]5(C)[C@@H]5C[C@H]45)[C@@]34OC(=O)C(COC(C)=O)=C4C[C@@H]12	160 nM	13 nM	12
COC(=O)CCC(=O)OCC1=C2C[C@H]3[C@](O)(COC(=O)/C=C(\C)CO)[C@H]4C[C@H]4[C@]3(C)[C@@H]3CC4=C5[C@H](/C(=C(\C)C(=O)OC)C(=O)[C@H](O)[C@@]5(C)[C@@H]5C[C@H]45)[C@]23OC1=O	5390 nM	1.1 nM	4900
C/C=C(\C)C(=O)OC[C@]1(O)[C@H]2CC3=C(CO)C(=O)O[C@@]34[C@@H]3C5=C(C[C@H]4[C@@]2(C)[C@@H]2C[C@@H]21)[C@H]1C[C@H]1[C@]5(C)[C@@H](O)C(=O)/C3=C(\C)C(=O)OC	770 nM	21 nM	37
COC(=O)/C(C)=C1\C(=O)[C@H](O)[C@]2(C)C3=C(C[C@@H]4[C@]5(OC(=O)C(C)=C5C[C@H]5[C@](O)(COC(=O)/C=C(\C)CO)[C@H]6C[C@H]6[C@]45C)[C@H]31)[C@H]1C[C@H]12	4450 nM	96 nM	46
COC(=O)/C(C)=C1\C(=O)[C@H](O)[C@]2(C)C3=C(C[C@@H]4[C@]5(OC(=O)C(COC(=O)C[C@H](O)C(=O)OC)=C5C[C@H]5[C@](O)(COC(=O)/C(C)=C/CO)[C@H]6C[C@H]6[C@]45C)[C@H]31)[C@H]1C[C@H]12	4040 nM	7.2 nM	561
COC(=O)/C(C)=C1\C(=O)[C@H](O)[C@]2(C)C3=C(C[C@@H]4[C@]5(OC(=O)C(CO)=C5C[C@H]5[C@](O)(COC(C)=O)[C@H]6C[C@H]6[C@]45C)[C@H]31)[C@H]1C[C@H]12	10000 nM	100 nM	100
COC(=O)/C(C)=C1/C(=O)[C@H](O)[C@]2(C)C3=C(C[C@@H]4[C@]5(OC(=O)C6=C5C[C@H]5[C@](O)(COC(=O)/C=C(\C)COC(=O)CCC(=O)OC6)[C@H]6C[C@H]6[C@]45C)[C@H]31)[C@H]1C[C@H]12	1240 nM	46 nM	27
C=C1C(=O)O[C@]23C4=C5C(=O)[C@H](O)[C@]6(C)C4=C(C[C@H]2[C@]2(C)C(C[C@]13[C@]5(C)C(=O)OC)[C@](O)(COC(=O)/C(C)=C/COC(=O)CCC(=O)OC)[C@H]1C[C@H]12)[C@H]1C[C@H]16 (stereo not given in full)	15500 nM	99 nM	157
COC(=O)/C(C)=C1\C(=O)[C@H](O)[C@]2(C)C3=C(C[C@@H]4[C@]5(OC(=O)C6=C5C[C@H]5[C@](O)(COC(=O)/C(C)=C/COC(=O)CCC(=O)OC6)[C@H]6C[C@H]6[C@]45C)[C@H]31)[C@H]1C[C@H]12 [SHIZUKAOL B]	16700 nM	27 nM	619
COC(=O)/C(C)=C1\C(=O)[C@H](O)[C@]2(C)C3=C(C[C@@H]4[C@]5(OC(=O)C6=C5C[C@H]5[C@](O)(COC(=O)/C=C(\C)COC(=O)CCC(=O)OC6)[C@H]6C[C@H]6[C@]45C)[C@H]31)[C@H]1C[C@H]12 [SHIZUKAOL F]	230 nM	11 nM	21

Source: ChEMBL document CHEMBL4004786, “Nanomolar Antimalarial Agents against Chloroquine-Resistant Plasmodium falciparum from Medicinal Plants and Their Structure-Activity Relationships” (J Nat Prod, 2017)
